According to ChEMBL document CHEMBL2396655, “Design, synthesis, and biological evaluation of (E)-N-aryl-2-arylethenesulfonamide analogues as potent and orally bioavailable microtubule-targeted anticancer agents” (J Med Chem, 2013):
The source made the active and inactive calls. The rule behind the calls is not given here.

Columns and labels:
Mus musculus [1] = assay: AUC in ICR mouse at 5 mg/kg, po by LC-MS/MS analysis; type: ADME, organism-based, Plasma; design: dose 5 mg/kg, route oral; conditions: in vivo
How it was run: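 Male ICR mice, 6–8 weeks old, N=3 per group. Single 5 mg/kg dose in NMP:PEG300:water (1:4:5 v/v), given as IV bolus or oral gavage. Serial arterial blood was drawn through a carotid cannula at 2–360 min. Plasma was protein-precipitated with acetonitrile containing internal standard and assayed by LC/MS/MS. Parameters were derived by noncompartmental analysis.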

Mus musculus [2] = assay: Volume of distribution at steady state in ICR mouse at 5 mg/kg, iv by LC-MS/MS analysis; type: ADME, organism-based; design: dose 5 mg/kg, route intravenous; conditions: in vivo
How it was run: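 Male ICR mice, 6–8 weeks old (N=3 per group), with a carotid artery cannula implanted one day before dosing. Dosed at 5 mg/kg in NMP:PEG300:water (1:4:5) as an IV bolus or by oral gavage. Blood drawn at 2–360 min; plasma protein-precipitated with acetonitrile containing internal standard, assayed by LC/MS/MS; noncompartmental analysis.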

Plasma = assay: Plasma protein binding in dog at 10 to 50 uM by equilibrium dialysis; type: ADME, cell-free, Canis lupus familiaris
2008 = assay: Resistance factor, ratio of GI50 for paclitaxel-resistant human 2008/17/4 cells to GI50 for human 2008 cells; type: functional
Mus musculus [3] = assay: Toxicity in NCR-nu/nu mouse assessed as reduction in body weight at 20 mg/kg, ip treated 3 times a week for 2 weeks measured on alternate days for 14 days; type: organism-based; design: dose 20 mg/kg, route intraperitoneal; conditions: in vivo, 336 h
How it was run: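 Female athymic NCr-nu/nu mice bearing subcutaneous BT20 hind-leg tumors (~100–150 mm³) were given 20 mg/kg IP in DMSO (0.1 mL), 3 times a week for 2 weeks (N=8; vehicle N=7).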

DU-145 = assay: Induction of apoptosis in human DU145 cells assessed as increase in PARP cleavage at 10 to 20 nM after 24 to 72 hrs by Western blotting analysis; type: functional, cell-based
How it was run: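 DU145 cells were plated at 1.0×10⁶ per plate and treated 24 h later with DMSO or increasing concentrations, then harvested at set time points. Cells were lysed in 0.1% Triton X-100 buffer with protease inhibitors. Equal protein was run on 10% SDS-PAGE, blotted with anti-PARP and detected with IRDye 800 secondary on Odyssey.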

## COc1cc(OC)c(/C=C/S(=O)(=O)Nc2ccc(OC)c(N)c2)c(OC)c1
Mus musculus [1]
  AUC: 700 ng·h/mL
Mus musculus [2]
  Vdss: 2.13 L/kg
Plasma
  PPB: 98.48%
2008
  RatioGI50: 1
Mus musculus [3]
  Activity: Non-toxic
DU-145
  Activity: Active
